The source made the active and inactive calls.

The target in assay [1] is Beta-lactamase OXA-10 (Pseudomonas aeruginosa) (UniProt P14489). The assay is described as follows: Inhibition of recombinant Pseudomonas aeruginosa OXA-10 using FC5 as substrate assessed as residual activity at 200 uM.
The target in assay [2] is Beta-lactamase (Escherichia coli K-12) (UniProt P00811). The assay is described as follows: Inhibition of recombinant Escherichia coli AmpC assessed as residual activity at 200 uM using FC5 as substrate preincubated at 10 to 300 mins followed by substrate addition.
Chain of Beta-lactamase (Escherichia coli K-12) (P00811 whole entry, the tested form may be a part): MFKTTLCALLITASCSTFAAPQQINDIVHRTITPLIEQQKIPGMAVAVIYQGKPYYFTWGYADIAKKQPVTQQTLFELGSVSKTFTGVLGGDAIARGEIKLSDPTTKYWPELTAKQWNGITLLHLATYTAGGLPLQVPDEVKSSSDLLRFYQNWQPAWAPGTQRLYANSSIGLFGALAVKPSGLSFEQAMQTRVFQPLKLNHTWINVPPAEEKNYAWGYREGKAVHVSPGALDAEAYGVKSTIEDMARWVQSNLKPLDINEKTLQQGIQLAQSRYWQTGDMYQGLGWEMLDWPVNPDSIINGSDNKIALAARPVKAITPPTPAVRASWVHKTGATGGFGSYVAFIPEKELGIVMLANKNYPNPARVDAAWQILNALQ
Assay [3] concerns the target Beta-lactamase OXA-10 (Pseudomonas aeruginosa) (UniProt P14489). Nature of the assay: Inhibition of recombinant Pseudomonas aeruginosa OXA-10 at 200 uM using FC5 as substrate.
The target in assay [4] is Beta-lactamase CTX-M (Escherichia coli) (UniProt Q9EXV5). The assay is described as follows: Inhibition of recombinant Escherichia coli EO516 N-terminal His6-tagged CTX-M using FC5 as substrate at 200 uM preincubated at 10 to 300 mins followed by substrate addition.
Assay [5] concerns the target Beta-lactamase (Escherichia coli K-12) (UniProt P00811). Nature of the assay: Inhibition of recombinant Escherichia coli AmpC at 200 uM using FC5 as substrate preincubated at 10 to 300 mins followed by substrate addition.
Assay [6] has as its target Beta-lactamase TEM (Bacteria) (UniProt P62593). Nature of the assay: Inhibition of recombinant N-terminal His-tagged Escherichia coli TEM1 (24 to 286 residues) expressed in Escherichia coli BL21(DE3) at 200 uM using FC5 as substrate.
For assay [7], the system named is Bacteria. The assay is described as follows: Inhibition of recombinant bacterial IMP1 expressed in Escherichia coli BL21 (DE3) cells using FC4-FC5 as substrate assessed as residual activity at 100 uM by fluorescence-based assay. In a few lines:
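IMP-1 was incubated with inhibitor for 10 min before substrate was added. Residual activity was calculated from the initial rate of FC5 hydrolysis.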

Assay [8] deals with Bacteria. The assay is described as follows: Inhibition of recombinant full-length bacterial His6-tagged VIM2 (27 to 266 residues) expressed in Escherichia coli BL21 (DE3) cells using FC4-FC5 as substrate assessed as residual activity at 100 uM by fluorescence-based assay.
Assay [9] has as its system Bacteria. The assay is described as follows: Inhibition of recombinant bacterial IMP1 expressed in Escherichia coli BL21 (DE3) cells at 100 uM using FC4-FC5 as substrate by fluorescence-based assay.
Assay [10] has as its system Bacteria. Nature of the assay: Inhibition of recombinant bacterial NDM1 expressed in Escherichia coli BL21 (DE3) cells at 100 uM using FC5 as fluorogenic reporter substrate preincubated at 10 to 300 mins followed by substrate addition.
The test system of assay [11] is Bacteria. The assay is described as follows: Inhibition of recombinant full-length bacterial His6-tagged VIM2 (27 to 266 residues) expressed in Escherichia coli BL21 (DE3) cells at 100 uM using FC4-FC5 as substrate by fluorescence-based assay.
Assay [12] deals with Bacteria. The assay is described as follows: Inhibition of recombinant full-length bacterial His6-tagged SPM1 (29 to 276 residues) expressed in Escherichia coli BL21 (DE3) cells at 100 uM using FC4-FC5 as substrate by fluorescence-based assay.
The target of assay [13] is Metallo-beta-lactamase type 2 (Aeromonas hydrophila) (UniProt P26918). The assay is described as follows: Inhibition of Aeromonas hydrophila CphA at 100 uM using fluorogenic cephalosporin as substrate.
Chain of Metallo-beta-lactamase type 2 (Aeromonas hydrophila) (P26918 whole entry): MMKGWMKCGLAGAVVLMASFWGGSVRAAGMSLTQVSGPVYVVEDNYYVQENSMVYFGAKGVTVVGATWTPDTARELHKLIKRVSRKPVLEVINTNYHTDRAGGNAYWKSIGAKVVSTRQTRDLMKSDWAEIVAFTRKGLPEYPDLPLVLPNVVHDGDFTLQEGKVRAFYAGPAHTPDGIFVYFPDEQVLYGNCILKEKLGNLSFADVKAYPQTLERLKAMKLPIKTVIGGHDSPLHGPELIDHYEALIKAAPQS
Assay [14] addresses T1, Metallo-beta-lactamase type 2 (Bacillus cereus) (UniProt P04190).
T1 sequence (whole entry): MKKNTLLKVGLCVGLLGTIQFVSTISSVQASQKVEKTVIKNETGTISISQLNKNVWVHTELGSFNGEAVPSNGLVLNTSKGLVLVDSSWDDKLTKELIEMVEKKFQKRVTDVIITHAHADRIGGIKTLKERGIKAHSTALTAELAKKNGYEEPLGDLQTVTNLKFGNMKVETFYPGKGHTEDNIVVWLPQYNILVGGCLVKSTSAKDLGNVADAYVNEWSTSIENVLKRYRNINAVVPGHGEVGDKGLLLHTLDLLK
Nature of the assay: Inhibition of recombinant bacterial BC2 expressed in Escherichia coli BL21 (DE3) cells at 100 uM using FC4-FC5 as substrate by fluorescence-based assay.

The target of assay [15] is Beta-lactamase TEM (Bacteria) (UniProt P62593). The assay is described as follows: Inhibition of recombinant N-terminal His-tagged Escherichia coli TEM1 (24 to 286 residues) expressed in Escherichia coli BL21(DE3) using FC5 as substrate assessed as residual activity at 200 uM.
Chain of Beta-lactamase TEM (Bacteria) (P62593 whole entry, the tested form may be a part): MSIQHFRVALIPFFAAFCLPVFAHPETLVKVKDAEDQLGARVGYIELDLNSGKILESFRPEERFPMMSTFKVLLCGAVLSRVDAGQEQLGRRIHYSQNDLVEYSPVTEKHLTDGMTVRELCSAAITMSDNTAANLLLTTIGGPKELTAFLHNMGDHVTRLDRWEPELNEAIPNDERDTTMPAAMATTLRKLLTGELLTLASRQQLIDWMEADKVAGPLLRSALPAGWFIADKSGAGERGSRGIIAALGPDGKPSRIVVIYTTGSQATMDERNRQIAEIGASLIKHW

Chain of Beta-lactamase OXA-10 (Pseudomonas aeruginosa) (P14489 whole entry): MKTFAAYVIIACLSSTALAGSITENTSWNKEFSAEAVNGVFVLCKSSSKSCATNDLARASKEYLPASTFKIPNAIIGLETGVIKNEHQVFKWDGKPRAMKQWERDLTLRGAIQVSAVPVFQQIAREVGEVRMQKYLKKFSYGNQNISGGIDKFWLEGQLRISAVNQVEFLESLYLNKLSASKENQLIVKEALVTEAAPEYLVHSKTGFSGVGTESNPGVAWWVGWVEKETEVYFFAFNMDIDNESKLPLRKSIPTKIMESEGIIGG

As to `CN1CCN(NC(=O)CN2C(=O)/C(=C/c3c4ccccc4cc4ccccc34)SC2=S)CC1`, the Activity in [1] came to 41%; in assay [2], 1%.
Turning to `CC1=N/C(=C\c2ccc(F)cc2)C(=O)O1`, the inhibition result in assay [3], in assay [4], in [5] and in assay [6] was “inactive” each time. In addition, the Activity in the assay with Bacteria [7] and with Bacteria [8] was 100% in each case.
On to `O=C(O)C(O)Cc1ccccc1` (stereo not given), for which the inhibition result (in the assay on Bacteria [9]; in the assay with Bacteria [10]; in the assay on Bacteria [11]; with Bacteria [12]; in assay [13]; in assay [14]) was “inactive” in each case.
On to `O=P(O)(O)C(S)c1ccc(Br)cc1F` (stereo not given), for which the inhibition result in [3], in [4], in assay [5] and in [6] was “inactive” in each case. Also, the Activity in the assay on Bacteria [7] and in the assay on Bacteria [8] was 100% throughout.
As for `O=P(O)(O)C(O)c1ccc(Br)cc1F` (stereo not given), the inhibition result in [3], in assay [4], in assay [5] and in assay [6] was “inactive” throughout. Further, the Activity with Bacteria [7] and in the assay on Bacteria [8] was 100% in each case.
Regarding `O=C(O)/C(O)=C/c1ccc(F)cc1`, the inhibition result in [3], in assay [4], in assay [5] and in [6] was “inactive” each time. In addition, the Activity in the assay with Bacteria [7] and with Bacteria [8] was 100% in each case.
Regarding `CN1CCN(NC(=O)CN2C(=O)/C(=C/c3ccccc3Br)SC2=S)CC1`, the inhibition entry in assay [3], in assay [4], in [5] and in assay [6] was “inactive” each time.
For `O=C(O)CN1C(=O)/C(=C/c2ccccc2Cl)SC1=S`, the inhibition result in assay [3], in [4], in [5] and in assay [6] was “inactive” each time.
As for `O=C(O)/C(S)=C/c1c2ccccc2cc2ccccc12`, the Activity in [15] came out at 40%.
For `CN1CCN(NC(=O)CN2C(=O)/C(=C/c3c(Cl)ccc(Cl)c3Cl)SC2=S)CC1`, the inhibition entry in [3], in [4], in assay [5] and in assay [6] was “inactive” each time.
Turning to `O=C(O)/C(S)=C/c1ccccc1I`, the inhibition entry in assay [3], in [4], in [5] and in assay [6] was “inactive” each time.
In the case of `O=C(O)/C(S)=C/c1ccc(F)cc1`, the inhibition entry in assay [3], in assay [4], in [5] and in [6] was “inactive” throughout.
For the compound `O=C(O)CN1C(=O)/C(=C/c2ccccc2I)SC1=S`, the inhibition result in assay [3], in assay [4], in [5] and in assay [6] was “inactive” throughout.
Take `CN1CCN(NC(=O)CN2C(=O)/C(=C/c3c(Cl)cccc3Cl)SC2=S)CC1`: the inhibition entry in assay [3], in [4], in assay [5] and in assay [6] was “inactive” throughout.
Regarding `O=C(O)/C(S)=C/c1cc(Cl)ccc1Cl`, the inhibition result in [3], in assay [4], in assay [5] and in assay [6] was “inactive” each time.
Turning to `Cc1cccc(C)c1/C=C(\S)C(=O)O`, the inhibition entry in assay [3], in assay [4], in [5] and in assay [6] was “inactive” each time.
Consider `O=C(O)/C(S)=C/c1ccc(Br)cc1`, for which the inhibition entry in assay [3], in assay [4], in [5] and in assay [6] was “inactive” in each case.
`CN1CCN(NC(=O)CN2C(=O)/C(=C/c3ccccc3I)SC2=S)CC1`: the inhibition result in assay [3], in assay [4], in [5] and in [6] was “inactive” in each case.
As to `O=C(O)CN1C(=O)/C(=C/c2c(F)cccc2Cl)SC1=S`, the inhibition entry in assay [3], in [4], in [5] and in assay [6] was “inactive” throughout.
With `O=C(O)C(O)c1ccccc1` (stereo not given), the inhibition entry (in the assay on Bacteria [9]; with Bacteria [10]; in the assay with Bacteria [11]; with Bacteria [12]; in assay [13]; in assay [14]) was “inactive” throughout.
With `CN1CCN(NC(=O)CN2C(=O)/C(=C/c3c(F)ccc(F)c3F)SC2=S)CC1`, the inhibition entry in assay [3], in assay [4], in assay [5] and in [6] was “inactive” each time.
With `COc1ccc(/C=C(\S)C(=O)O)cc1`, the inhibition result in [3], in assay [4], in assay [5] and in assay [6] was “inactive” in each case.

(Values after ChEMBL document CHEMBL4118127, “Structure activity relationship studies on rhodanines and derived enethiol inhibitors of metallo-β-lactamases” (Bioorg Med Chem, 2018).)
